# Measurements: ChEMBL document CHEMBL3112482, “Nonclassical antifolates, part 5. Benzodiazepine analogs as a new class of DHFR inhibitors: synthesis, antitumor testing and molecular modeling study” (Eur J Med Chem, 2014)
# Experiments:
# K562 = assay: Growth inhibition of human K562 cells at 10 uM after 48 hrs; format: functional; conditions: K562, 48 h, read-out: GI
# Procedure, shortened: (§1)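 Single-dose primary screen in the NCI 60 human tumour cell line panel, run at the NCI facility. The panel covers nine subpanels: leukaemia, non-small cell lung, colon, CNS, melanoma, ovarian, renal, prostate and breast. Read-out was percent growth of treated cells, shown as a mean graph and reported as percent growth inhibition.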
# NCI-H23 = assay: Growth inhibition of human NCI-H23 cells at 10 uM after 48 hrs; format: functional; conditions: NCI-H23, 48 h, read-out: GI; procedure, shortened: as §1
# A498 = assay: Growth inhibition of human A498 cells at 10 uM after 48 hrs; format: functional; conditions: A498, 48 h, read-out: GI; procedure, shortened: as §1
# SF-268 = assay: Growth inhibition of human SF268 cells at 10 uM after 48 hrs; format: functional; conditions: SF-268, 48 h, read-out: GI
# Procedure, shortened: (§2)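 NCI 60-cell-line disease-oriented human tumor panel, single-dose primary screen at 10 µM. Data given as mean-graph percent growth of treated cells, reported as percent growth inhibition (GI %).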
# PC-3 = assay: Growth inhibition of human PC3 cells at 10 uM after 48 hrs; format: functional; conditions: PC-3, 48 h, read-out: GI; procedure, shortened: as §1
# SK-MEL-5 = assay: Growth inhibition of human SK-MEL-5 cells at 10 uM after 48 hrs; format: functional; conditions: SK-MEL-5, 48 h, read-out: GI; procedure, shortened: as §2
# OVCAR-3 = assay: Growth inhibition of human OVCAR3 cells at 10 uM after 48 hrs; format: functional; conditions: OVCAR-3, 48 h, read-out: GI; procedure, shortened: as §1
# A549 = assay: Growth inhibition of human A549 cells at 10 uM after 48 hrs; format: functional; conditions: A549, 48 h, read-out: GI; procedure, shortened: as §1
# [1] = Growth inhibition of human HOP92 cells at 10 uM after 48 hrs; format: functional; conditions: HOP-92, 48 h, read-out: GI; procedure, shortened: as §1
# [2] = Growth inhibition of human UACC257 cells at 10 uM after 48 hrs; format: functional; conditions: UACC-257, 48 h, read-out: GI; procedure, shortened: as §2
# SNB-75 = assay: Growth inhibition of human SNB75 cells at 10 uM after 48 hrs; format: functional; conditions: SNB-75, 48 h, read-out: GI; procedure, shortened: as §2
# MCF7 = assay: Growth inhibition of human MCF7 cells at 10 uM after 48 hrs; format: functional; conditions: MCF7, 48 h, read-out: GI; procedure, shortened: as §1
# [3] = Growth inhibition of human Hs 578T cells at 10 uM after 48 hrs; format: functional; conditions: read-out: GI; procedure, shortened: as §1
# NCI-H322M = assay: Growth inhibition of human NCI-H322M cells at 10 uM after 48 hrs; format: functional; conditions: read-out: GI; procedure, shortened: as §1
# SR = assay: Growth inhibition of human SR cells at 10 uM after 48 hrs; format: functional; conditions: read-out: GI; procedure, shortened: as §2
# IGROV-1 = assay: Growth inhibition of human IGROV1 cells at 10 uM after 48 hrs; format: functional; conditions: IGROV-1, 48 h, read-out: GI; procedure, shortened: as §1
# TK-10 = assay: Growth inhibition of human TK10 cells at 10 uM after 48 hrs; format: functional; conditions: TK-10, 48 h, read-out: GI; procedure, shortened: as §2
# [4] = Growth inhibition of human OVCAR4 cells at 10 uM after 48 hrs; format: functional; conditions: OVCAR-4, 48 h, read-out: GI; procedure, shortened: as §1
# [5] = Growth inhibition of human NCI-ADR-RES cells at 10 uM after 48 hrs; format: functional; conditions: read-out: GI; procedure, shortened: as §1
# T47D = assay: Growth inhibition of human T47D cells at 10 uM after 48 hrs; format: functional; conditions: read-out: GI; procedure, shortened: as §2
# MOLT-4 = assay: Growth inhibition of human MOLT4 cells at 10 uM after 48 hrs; format: functional; conditions: MOLT-4, 48 h, read-out: GI; procedure, shortened: as §1
# SW-620 = assay: Growth inhibition of human SW620 cells at 10 uM after 48 hrs; format: functional; conditions: SW-620, 48 h, read-out: GI; procedure, shortened: as §2
# [6] = Growth inhibition of human SF539 cells at 10 uM after 48 hrs; format: functional; conditions: SF-539, 48 h, read-out: GI; procedure, shortened: as §2
# M14 = assay: Growth inhibition of human M14 cells at 10 uM after 48 hrs; format: functional; conditions: M14, 48 h, read-out: GI; procedure, shortened: as §1
# NCI-H460 = assay: Growth inhibition of human NCI-H460 cells at 10 uM after 48 hrs; format: functional; conditions: NCI-H460, 48 h, read-out: GI; procedure, shortened: as §1
# UACC-62 = assay: Growth inhibition of human UACC62 cells at 10 uM after 48 hrs; format: functional; conditions: UACC-62, 48 h, read-out: GI; procedure, shortened: as §2
# SK-OV-3 = assay: Growth inhibition of human SKOV3 cells at 10 uM after 48 hrs; format: functional; conditions: SK-OV-3, 48 h, read-out: GI; procedure, shortened: as §2
# SK-MEL-28 = assay: Growth inhibition of human SK-MEL-28 cells at 10 uM after 48 hrs; format: functional; conditions: SK-MEL-28, 48 h, read-out: GI; procedure, shortened: as §2
# [7] = Growth inhibition of human UO31 cells at 10 uM after 48 hrs; format: functional; conditions: UO-31, 48 h, read-out: GI; procedure, shortened: as §2
# MDA-MB-231 = assay: Growth inhibition of human MDA-MB-231 cells at 10 uM after 48 hrs; format: functional; conditions: MDA-MB-231, 48 h, read-out: GI; procedure, shortened: as §1
# [8] = Growth inhibition of human OVCAR5 cells at 10 uM after 48 hrs; format: functional; conditions: OVCAR-5, 48 h, read-out: GI; procedure, shortened: as §1
# [9] = Growth inhibition of human EKVX cells at 10 uM after 48 hrs; format: functional; conditions: read-out: GI; procedure, shortened: as §1
# HL-60(TB) = assay: Growth inhibition of human HL-60(TB) cells at 10 uM after 48 hrs; format: functional; conditions: HL-60, 48 h, read-out: GI
# Procedure, shortened: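 NCI 60-cell-line human tumour panel covering nine subpanels (leukaemia, non-small cell lung, colon, CNS, melanoma, ovarian, renal, prostate, breast), run at the NCI facility. Primary screen tested a single dose of each compound. Read-out was percent growth of treated cells versus untreated cells, reported from the mean graph as percentage growth inhibition.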
# HCT-15 = assay: Growth inhibition of human HCT15 cells at 10 uM after 48 hrs; format: functional; conditions: HCT-15, 48 h, read-out: GI; procedure, shortened: as §1
# [10] = Growth inhibition of human HCC2998 cells at 10 uM after 48 hrs; format: functional; conditions: HCC 2998, 48 h, read-out: GI; procedure, shortened: as §1
# SNB-19 = assay: Growth inhibition of human SNB19 cells at 10 uM after 48 hrs; format: functional; conditions: SNB-19, 48 h, read-out: GI; procedure, shortened: as §2
# Dihydrofolate reductase = target: T1, Dihydrofolate reductase (Bos taurus, UniProt P00376); assay: Inhibition of bovine liver DHFR measured for every 1 min of 10 mins
# T1 sequence (P00376 whole entry): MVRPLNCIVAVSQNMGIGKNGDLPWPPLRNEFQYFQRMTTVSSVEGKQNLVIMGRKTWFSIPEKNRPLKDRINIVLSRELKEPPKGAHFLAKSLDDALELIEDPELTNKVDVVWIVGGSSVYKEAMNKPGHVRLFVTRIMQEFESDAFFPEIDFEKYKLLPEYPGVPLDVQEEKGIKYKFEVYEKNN
# [11] = Cytotoxicity against human breast cancer cells at 10 uM after 48 hrs; format: functional; conditions: Cancer cell lines; procedure, shortened: as §1
# [12] = Cytotoxicity against human renal cancer cells at 10 uM after 48 hrs; format: functional; conditions: Cancer cell lines
smiles,measurement,setting,value
COc1ccc(/C=C2\CCCc3c2nc(C)nc3-c2ccc(OC)cc2)cc1,inhibition of growth at 10 µM,K562,< 30%
same,inhibition of growth at 10 µM,NCI-H23,< 30%
same,inhibition of growth at 10 µM,A498,< 30%
same,inhibition of growth at 10 µM,SF-268,< 30%
same,inhibition of growth at 10 µM,PC-3,< 30%
same,inhibition of growth at 10 µM,SK-MEL-5,< 30%
same,inhibition of growth at 10 µM,OVCAR-3,< 30%
same,inhibition of growth at 10 µM,A549,< 30%
same,inhibition of growth at 10 µM,[1],< 30%
same,inhibition of growth at 10 µM,[2],< 30%
same,inhibition of growth at 10 µM,SNB-75,< 30%
same,inhibition of growth at 10 µM,MCF7,< 30%
same,inhibition of growth at 10 µM,[3],< 30%
same,inhibition of growth at 10 µM,NCI-H322M,< 30%
same,inhibition of growth at 10 µM,SR,< 30%
same,inhibition of growth at 10 µM,IGROV-1,< 30%
same,inhibition of growth at 10 µM,TK-10,< 30%
same,inhibition of growth at 10 µM,[4],< 30%
same,inhibition of growth at 10 µM,[5],< 30%
same,inhibition of growth at 10 µM,T47D,< 30%
same,inhibition of growth at 10 µM,MOLT-4,< 30%
same,inhibition of growth at 10 µM,SW-620,< 30%
same,inhibition of growth at 10 µM,[6],< 30%
same,inhibition of growth at 10 µM,M14,< 30%
same,inhibition of growth at 10 µM,NCI-H460,< 30%
same,inhibition of growth at 10 µM,UACC-62,< 30%
same,inhibition of growth at 10 µM,SK-OV-3,< 30%
same,inhibition of growth at 10 µM,SK-MEL-28,< 30%
same,inhibition of growth at 10 µM,[7],< 30%
same,inhibition of growth at 10 µM,MDA-MB-231,< 30%
same,inhibition of growth at 10 µM,[8],< 30%
same,inhibition of growth at 10 µM,[9],< 30%
same,inhibition of growth at 10 µM,HL-60(TB),< 30%
same,inhibition of growth at 10 µM,HCT-15,< 30%
same,inhibition of growth at 10 µM,[10],< 30%
same,inhibition of growth at 10 µM,SNB-19,< 30%
Nc1nc2c(c(-c3ccc(Cl)cc3)n1)CCC/C2=C\c1ccc(Cl)cc1,inhibition of growth at 10 µM,K562,56.5%
same,inhibition of growth at 10 µM,NCI-H23,38.9%
same,inhibition of growth at 10 µM,A498,45.3%
same,inhibition of growth at 10 µM,SF-268,< 30%
same,inhibition of growth at 10 µM,PC-3,< 30%
same,inhibition of growth at 10 µM,SK-MEL-5,< 30%
same,inhibition of growth at 10 µM,OVCAR-3,60.9%
same,inhibition of growth at 10 µM,A549,33.3%
same,inhibition of growth at 10 µM,[1],< 30%
same,inhibition of growth at 10 µM,[2],< 30%
same,inhibition of growth at 10 µM,SNB-75,< 30%
same,inhibition of growth at 10 µM,MCF7,66.9%
same,inhibition of growth at 10 µM,[3],< 30%
same,inhibition of growth at 10 µM,NCI-H322M,< 30%
same,inhibition of growth at 10 µM,SR,79.2%
same,inhibition of growth at 10 µM,IGROV-1,< 30%
same,inhibition of growth at 10 µM,TK-10,< 30%
same,inhibition of growth at 10 µM,[4],< 30%
same,inhibition of growth at 10 µM,[5],< 30%
same,inhibition of growth at 10 µM,T47D,< 30%
same,inhibition of growth at 10 µM,MOLT-4,35.1%
same,inhibition of growth at 10 µM,SW-620,81.1%
same,inhibition of growth at 10 µM,[6],< 30%
same,inhibition of growth at 10 µM,M14,89%
same,inhibition of growth at 10 µM,NCI-H460,< 30%
same,IC50,Dihydrofolate reductase,17 µM
same,inhibition of growth at 10 µM,UACC-62,< 30%
same,inhibition of growth at 10 µM,SK-OV-3,< 30%
same,GI50,[11],23.6 µM
same,LC50 (concentration killing 50% of cells),[11],92.2 µM
same,TGI,[11],70.9 µM
same,inhibition of growth at 10 µM,SK-MEL-28,< 30%
same,inhibition of growth at 10 µM,[7],32.2%
same,inhibition of growth at 10 µM,MDA-MB-231,< 30%
same,inhibition of growth at 10 µM,[8],< 30%
same,inhibition of growth at 10 µM,[9],< 30%
same,inhibition of growth at 10 µM,HL-60(TB),35.2%
same,inhibition of growth at 10 µM,HCT-15,41.7%
same,CC50,[12],78.4 µM
same,GI50,[12],14.7 µM
same,TGI,[12],40.6 µM
same,inhibition of growth at 10 µM,SNB-19,< 30%
